{"source": "ChEMBL document CHEMBL4689842", "about": "“EUbOPEN Chemogenomics Library wave 1” (2021)", "key": {"Fibroblast": {"test_system": "Fibroblast", "assay": "Incucyte cell viability with human fibroblast; further: filed as whole numbers so only -1 and 0 and 1 occur", "format": "toxicity, cell-based", "conditions": "10 µM, compound concentration 10 uM"}, "HEK-293T": {"test_system": "HEK-293T", "assay": "Multiplex assay against HEK293T;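 on Population Tubulin-Different-Phenotype (%): share of the cells with healthy nuclei that show this phenotype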", "format": "toxicity, cell-based", "conditions": "human", "outline": "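Live cells were stained at seeding with Hoechst33342, BioTracker Green Microtubule Cytoskeleton Dye, MitoTracker Red and Annexin V Alexa Fluor 680, then imaged on a CQ1 microscope at 37°C and 5% CO2 after compound addition. CellPathfinder machine-learning gating split cells into Hoechst high-intensity objects or normal cells. Normal cells were split into healthy, pyknosed or fragmented nuclei, and pyknosed cells into mitotic or apoptotic. Tubulin, mitochondrial-mass and membrane-permeability phenotypes are per cents of healthy-nucleus cells.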"}, "[1]": {"conditions": "12 h, 1 µM, compound concentration 1 uM, replicate 1"}, "[2]": {"conditions": "12 h, 1 µM, compound concentration 1 uM, replicate 2"}, "[3]": {"conditions": "12 h, 10 µM, compound concentration 10 uM, replicate 1"}, "[4]": {"conditions": "12 h, 10 µM, compound concentration 10 uM, replicate 2"}, "[5]": {"conditions": "24 h, 1 µM, compound concentration 1 uM, replicate 1"}, "[6]": {"conditions": "24 h, 1 µM, compound concentration 1 uM, replicate 2"}, "[7]": {"conditions": "24 h, 10 µM, compound concentration 10 uM, replicate 1"}, "[8]": {"conditions": "24 h, 10 µM, compound concentration 10 uM, replicate 2"}}, "data": [{"smiles": "Cl.Cn1c2c(c3ccc(Cl)c(Cl)c31)C(C#N)C1(CCNCC1)NC2=O", "note": "(stereo unspecified)", "values": [{"measurement": "Growth Rate", "setting": "Fibroblast; 6 h, replicate number 1, timepoint 6 hours", "value": 0}, {"measurement": "Growth Rate", "setting": "Fibroblast; 12 h, replicate number 1, timepoint 12 hours", "value": 0}, {"measurement": "Growth Rate", "setting": "Fibroblast; 18 h, replicate number 1, timepoint 18 hours", "value": 0}, {"measurement": "Growth Rate", "setting": "Fibroblast; 24 h, replicate number 1, timepoint 24 hours", "value": 0}, {"measurement": "Population Apoptotic (%)", "setting": "HEK-293T; [1]", "value": 17, "unit": "%"}, {"measurement": "Population Fragmented Nuclei (%)", "setting": "HEK-293T; [1]", "value": 13, "unit": "%"}, {"measurement": "Population Healthy Nuclei (%)", "setting": "HEK-293T; [1]", "value": 66, "unit": "%"}, {"measurement": "Population Hoechst High Intensity Objects (%)", "setting": "HEK-293T; [1]", "value": 10, "unit": "%"}, {"measurement": "Population Membrane Permeable-Phenotype (%)", "setting": "HEK-293T; [1]", "value": 8, "unit": "%"}, {"measurement": "Population Mitochondria Different-Phenotype (%)", "setting": "HEK-293T; [1]", "value": 6, "unit": "%"}, {"measurement": "Population Mitotic Cells (%)", "setting": "HEK-293T; [1]", "value": 82, "unit": "%"}, {"measurement": "Population Normal (%)", "setting": "HEK-293T; [1]", "value": 89, "unit": "%"}, {"measurement": "Population Pyknosed Nuclei (%)", "setting": "HEK-293T; [1]", "value": 19, "unit": "%"}, {"measurement": "Population Tubulin-Different-Phenotype (%)", "setting": "HEK-293T; [1]", "value": 10, "unit": "%"}, {"measurement": "Total Cell Count", "setting": "HEK-293T; [1]", "value": 650}, {"measurement": "Population Apoptotic (%)", "setting": "HEK-293T; [2]", "value": 2, "unit": "%"}, {"measurement": "Population Fragmented Nuclei (%)", "setting": "HEK-293T; [2]", "value": 6, "unit": "%"}, {"measurement": "Population Healthy Nuclei (%)", "setting": "HEK-293T; [2]", "value": 87, "unit": "%"}, {"measurement": "Population Hoechst High Intensity Objects (%)", "setting": "HEK-293T; [2]", "value": 3, "unit": "%"}, {"measurement": "Population Membrane Permeable-Phenotype (%)", "setting": "HEK-293T; [2]", "value": 3, "unit": "%"}, {"measurement": "Population Mitochondria Different-Phenotype (%)", "setting": "HEK-293T; [2]", "value": 7, "unit": "%"}, {"measurement": "Population Mitotic Cells (%)", "setting": "HEK-293T; [2]", "value": 97, "unit": "%"}, {"measurement": "Population Normal (%)", "setting": "HEK-293T; [2]", "value": 96, "unit": "%"}, {"measurement": "Population Pyknosed Nuclei (%)", "setting": "HEK-293T; [2]", "value": 5, "unit": "%"}, {"measurement": "Total Cell Count", "setting": "HEK-293T; [2]", "value": 1592}, {"measurement": "Population Apoptotic (%)", "setting": "HEK-293T; [3]", "value": 24, "unit": "%"}, {"measurement": "Population Fragmented Nuclei (%)", "setting": "HEK-293T; [3]", "value": 16, "unit": "%"}, {"measurement": "Population Healthy Nuclei (%)", "setting": "HEK-293T; [3]", "value": 30, "unit": "%"}, {"measurement": "Population Hoechst High Intensity Objects (%)", "setting": "HEK-293T; [3]", "value": 20, "unit": "%"}, {"measurement": "Population Membrane Permeable-Phenotype (%)", "setting": "HEK-293T; [3]", "value": 23, "unit": "%"}, {"measurement": "Population Mitochondria Different-Phenotype (%)", "setting": "HEK-293T; [3]", "value": 14, "unit": "%"}, {"measurement": "Population Mitotic Cells (%)", "setting": "HEK-293T; [3]", "value": 75, "unit": "%"}, {"measurement": "Population Normal (%)", "setting": "HEK-293T; [3]", "value": 79, "unit": "%"}, {"measurement": "Population Pyknosed Nuclei (%)", "setting": "HEK-293T; [3]", "value": 52, "unit": "%"}, {"measurement": "Population Tubulin-Different-Phenotype (%)", "setting": "HEK-293T; [3]", "value": 76, "unit": "%"}, {"measurement": "Total Cell Count", "setting": "HEK-293T; [3]", "value": 698}, {"measurement": "Population Apoptotic (%)", "setting": "HEK-293T; [4]", "value": 17, "unit": "%"}, {"measurement": "Population Fragmented Nuclei (%)", "setting": "HEK-293T; [4]", "value": 3, "unit": "%"}, {"measurement": "Population Healthy Nuclei (%)", "setting": "HEK-293T; [4]", "value": 74, "unit": "%"}, {"measurement": "Population Hoechst High Intensity Objects (%)", "setting": "HEK-293T; [4]", "value": 4, "unit": "%"}, {"measurement": "Population Membrane Permeable-Phenotype (%)", "setting": "HEK-293T; [4]", "value": 24, "unit": "%"}, {"measurement": "Population Mitochondria Different-Phenotype (%)", "setting": "HEK-293T; [4]", "value": 25, "unit": "%"}, {"measurement": "Population Mitotic Cells (%)", "setting": "HEK-293T; [4]", "value": 82, "unit": "%"}, {"measurement": "Population Normal (%)", "setting": "HEK-293T; [4]", "value": 95, "unit": "%"}, {"measurement": "Population Pyknosed Nuclei (%)", "setting": "HEK-293T; [4]", "value": 22, "unit": "%"}, {"measurement": "Population Tubulin-Different-Phenotype (%)", "setting": "HEK-293T; [4]", "value": 95, "unit": "%"}, {"measurement": "Total Cell Count", "setting": "HEK-293T; [4]", "value": 983}, {"measurement": "Population Apoptotic (%)", "setting": "HEK-293T; [5]", "value": 16, "unit": "%"}, {"measurement": "Population Fragmented Nuclei (%)", "setting": "HEK-293T; [5]", "value": 11, "unit": "%"}, {"measurement": "Population Healthy Nuclei (%)", "setting": "HEK-293T; [5]", "value": 77, "unit": "%"}, {"measurement": "Population Hoechst High Intensity Objects (%)", "setting": "HEK-293T; [5]", "value": 7, "unit": "%"}, {"measurement": "Population Membrane Permeable-Phenotype (%)", "setting": "HEK-293T; [5]", "value": 17, "unit": "%"}, {"measurement": "Population Mitochondria Different-Phenotype (%)", "setting": "HEK-293T; [5]", "value": 5, "unit": "%"}, {"measurement": "Population Mitotic Cells (%)", "setting": "HEK-293T; [5]", "value": 83, "unit": "%"}, {"measurement": "Population Normal (%)", "setting": "HEK-293T; [5]", "value": 92, "unit": "%"}, {"measurement": "Population Pyknosed Nuclei (%)", "setting": "HEK-293T; [5]", "value": 10, "unit": "%"}, {"measurement": "Population Tubulin-Different-Phenotype (%)", "setting": "HEK-293T; [5]", "value": 17, "unit": "%"}, {"measurement": "Total Cell Count", "setting": "HEK-293T; [5]", "value": 747}, {"measurement": "Population Apoptotic (%)", "setting": "HEK-293T; [6]", "value": 5, "unit": "%"}, {"measurement": "Population Fragmented Nuclei (%)", "setting": "HEK-293T; [6]", "value": 24, "unit": "%"}, {"measurement": "Population Healthy Nuclei (%)", "setting": "HEK-293T; [6]", "value": 72, "unit": "%"}, {"measurement": "Population Hoechst High Intensity Objects (%)", "setting": "HEK-293T; [6]", "value": 3, "unit": "%"}, {"measurement": "Population Membrane Permeable-Phenotype (%)", "setting": "HEK-293T; [6]", "value": 7, "unit": "%"}, {"measurement": "Population Mitochondria Different-Phenotype (%)", "setting": "HEK-293T; [6]", "value": 1, "unit": "%"}, {"measurement": "Population Mitotic Cells (%)", "setting": "HEK-293T; [6]", "value": 94, "unit": "%"}, {"measurement": "Population Normal (%)", "setting": "HEK-293T; [6]", "value": 96, "unit": "%"}, {"measurement": "Population Pyknosed Nuclei (%)", "setting": "HEK-293T; [6]", "value": 2, "unit": "%"}, {"measurement": "Population Tubulin-Different-Phenotype (%)", "setting": "HEK-293T; [6]", "value": 11, "unit": "%"}, {"measurement": "Total Cell Count", "setting": "HEK-293T; [6]", "value": 2758}, {"measurement": "Population Apoptotic (%)", "setting": "HEK-293T; [7]", "value": 25, "unit": "%"}, {"measurement": "Population Fragmented Nuclei (%)", "setting": "HEK-293T; [7]", "value": 19, "unit": "%"}, {"measurement": "Population Healthy Nuclei (%)", "setting": "HEK-293T; [7]", "value": 32, "unit": "%"}, {"measurement": "Population Hoechst High Intensity Objects (%)", "setting": "HEK-293T; [7]", "value": 19, "unit": "%"}, {"measurement": "Population Membrane Permeable-Phenotype (%)", "setting": "HEK-293T; [7]", "value": 16, "unit": "%"}, {"measurement": "Population Mitochondria Different-Phenotype (%)", "setting": "HEK-293T; [7]", "value": 22, "unit": "%"}, {"measurement": "Population Mitotic Cells (%)", "setting": "HEK-293T; [7]", "value": 74, "unit": "%"}, {"measurement": "Population Normal (%)", "setting": "HEK-293T; [7]", "value": 80, "unit": "%"}, {"measurement": "Population Pyknosed Nuclei (%)", "setting": "HEK-293T; [7]", "value": 47, "unit": "%"}, {"measurement": "Population Tubulin-Different-Phenotype (%)", "setting": "HEK-293T; [7]", "value": 86, "unit": "%"}, {"measurement": "Total Cell Count", "setting": "HEK-293T; [7]", "value": 669}, {"measurement": "Population Apoptotic (%)", "setting": "HEK-293T; [8]", "value": 12, "unit": "%"}, {"measurement": "Population Fragmented Nuclei (%)", "setting": "HEK-293T; [8]", "value": 5, "unit": "%"}, {"measurement": "Population Healthy Nuclei (%)", "setting": "HEK-293T; [8]", "value": 81, "unit": "%"}, {"measurement": "Population Hoechst High Intensity Objects (%)", "setting": "HEK-293T; [8]", "value": 9, "unit": "%"}, {"measurement": "Population Membrane Permeable-Phenotype (%)", "setting": "HEK-293T; [8]", "value": 13, "unit": "%"}, {"measurement": "Population Mitochondria Different-Phenotype (%)", "setting": "HEK-293T; [8]", "value": 25, "unit": "%"}, {"measurement": "Population Mitotic Cells (%)", "setting": "HEK-293T; [8]", "value": 87, "unit": "%"}, {"measurement": "Population Normal (%)", "setting": "HEK-293T; [8]", "value": 91, "unit": "%"}, {"measurement": "Population Pyknosed Nuclei (%)", "setting": "HEK-293T; [8]", "value": 13, "unit": "%"}, {"measurement": "Population Tubulin-Different-Phenotype (%)", "setting": "HEK-293T; [8]", "value": 94, "unit": "%"}, {"measurement": "Total Cell Count", "setting": "HEK-293T; [8]", "value": 1033}]}]}
